As a reminder, the IC50 is the concentration that gives 50% inhibition. High values mean a need for much substance, low ones inhibition by little substance. The term Inhibition denotes the percentage by which the read-out fell short of the control. The low end stands for a response near the control, the high end for a response far below the control.

Experimental findings from ChEMBL document CHEMBL1127442, “Triazolinone biphenylsulfonamide derivatives as orally active angiotensin II antagonists with potent AT1 receptor affinity and enhanced AT2 affinity” (J Med Chem, 1994) are described below.

Assay [1] concerns the target T1, Type-2 angiotensin II receptor (Rattus norvegicus, UniProt P35351).
T1 sequence (P35351 whole entry): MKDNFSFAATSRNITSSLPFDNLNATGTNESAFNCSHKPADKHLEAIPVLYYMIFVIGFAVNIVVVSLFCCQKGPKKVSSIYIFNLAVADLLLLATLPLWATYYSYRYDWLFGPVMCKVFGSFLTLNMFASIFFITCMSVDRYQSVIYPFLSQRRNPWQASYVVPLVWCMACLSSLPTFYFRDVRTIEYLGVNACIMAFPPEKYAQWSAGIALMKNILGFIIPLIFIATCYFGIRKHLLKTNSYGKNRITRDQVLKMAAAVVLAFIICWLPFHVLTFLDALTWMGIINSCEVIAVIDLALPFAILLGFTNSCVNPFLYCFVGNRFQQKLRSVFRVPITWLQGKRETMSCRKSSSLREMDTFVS
The assay can be described thus: In vitro inhibitory activity against angiotensin II rat midbrain AT2 receptor using radioligand [125I]-Sar Ile-AII. The method in brief:
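Dithiothreitol ([…]) was added to the assay mixture to abolish residual AT1 binding. Tubes were run in duplicate, and IC50 came from nonlinear regression of displacement curves.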

Assay [2] deals with T2, Type-1 angiotensin II receptor (Oryctolagus cuniculus, UniProt P34976).
T2 sequence (P34976 whole entry): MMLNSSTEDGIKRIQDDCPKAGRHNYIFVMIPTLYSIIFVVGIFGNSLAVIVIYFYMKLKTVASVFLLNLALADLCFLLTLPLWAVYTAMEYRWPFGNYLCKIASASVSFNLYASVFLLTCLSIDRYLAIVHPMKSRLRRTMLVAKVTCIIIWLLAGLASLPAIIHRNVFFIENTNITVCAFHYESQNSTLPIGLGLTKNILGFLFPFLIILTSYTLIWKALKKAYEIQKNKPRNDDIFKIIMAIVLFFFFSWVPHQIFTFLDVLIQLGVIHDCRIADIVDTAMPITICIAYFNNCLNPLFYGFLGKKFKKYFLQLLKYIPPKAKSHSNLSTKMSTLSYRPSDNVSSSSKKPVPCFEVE
The assay can be described thus: In vitro inhibitory activity against angiotensin II rabbit aorta AT1 receptor using radioligand [125I]-Sar Ile-AII. In kind it is tissue-based.

Assay [3] has as its system Rattus norvegicus. The assay can be described thus: Time from onset of action until significant (i.e., >=30%) inhibition of pressor response is no longer observed, at 1 (mg/kg) intravenous dose. In kind it is functional.
Assay [4] relates to Rattus norvegicus. Nature of the assay: Time from onset of action until significant (i.e., >=30%) inhibition of pressor response is no longer observed, at 1 (mg/kg) peroral dose. In kind it is functional. The method in brief:
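Conscious catheterized male Sprague-Dawley rats received compound iv or po as the water-soluble potassium salt, or in PEG 400 orally. AII (0.1 μg/kg iv) boluses were repeated at intervals while the compound was active.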

Assay [5] deals with Rattus norvegicus. The assay can be described thus: Inhibition of AII pressor response by the compound in conscious, normotensive rats, at 1 (mg/kg) intravenous dose. In kind it is functional. In outline: (§1)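 Male Sprague-Dawley rats (300-400 g) were conscious and catheterized for iv dosing and arterial pressure. Compound was given iv or po as the potassium salt in water, with PEG 400 for some oral doses. […] Peak inhibition is the mean of ≥2 rats.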

For assay [6], the system named is Rattus norvegicus. Nature of the assay: Inhibition of AII pressor response by the compound in conscious, normotensive rats, at 1 (mg/kg) peroral dose. Type of assay: functional. The method in brief:
as §1

`CCCCc1nn(-c2ccccc2C(F)(F)F)c(=O)n1Cc1ccc(-c2ccccc2S(=O)(=O)NC(=O)C(C)C)cc1`: the IC50 was found to be 150 nM in assay [1] and 0.8 nM in assay [2]. The Duration with Rattus norvegicus [3] was >6 h; with Rattus norvegicus [4], 1.3 h. The results for the Inhibition in the assay on Rattus norvegicus [5] and with Rattus norvegicus [6] were 100% and 45%, respectively.

Regarding `CCCCc1nn(-c2ccccc2C(F)(F)F)c(=O)n1Cc1ccc(-c2ccccc2S(=O)(=O)NC(=O)c2cc(C)oc2C(F)(F)F)cc1`, the results for the concentration for half-maximal inhibition (IC50) in assay [1] and in assay [2] were 60 nM and 0.17 nM, respectively.

Regarding `CCCCc1nn(-c2ccccc2C(F)(F)F)c(=O)n1Cc1ccc(-c2ccccc2S(=O)(=O)NC(=O)C2C(C)(C)C2(C)C)cc1`, the values for the IC50 in assay [1] and in assay [2] were 130 nM and 3.3 nM, respectively.

With `CCCCc1nn(-c2ccccc2Cl)c(=O)n1Cc1ccc(-c2ccccc2S(N)(=O)=O)cc1`, the figures for the IC50 in assay [1] and in assay [2] were 24000 nM and 820 nM, respectively.

In the case of `CCCCc1nn(-c2ccccc2C(F)(F)F)c(=O)n1Cc1ccc(-c2ccccc2S(=O)(=O)NC(=O)c2cc(Cl)sc2Cl)cc1`, the IC50 in assay [1] is 87 nM; in assay [2] it was 2.6 nM.

As to `CCCCc1nn(-c2ccccc2C(F)(F)F)c(=O)n1Cc1ccc(-c2ccccc2S(=O)(=O)NC(=O)c2ccc(OC)cc2)cc1`, the half-inhibitory concentration (IC50) in assay [1] came out at 500 nM; in assay [2], 0.74 nM.

For `CCCCc1nn(-c2ccccc2C(F)(F)F)c(=O)n1Cc1ccc(-c2ccccc2S(=O)(=O)NC(=O)c2ccccc2Br)cc1`, the IC50 was found to be 45 nM in assay [1] and 0.4 nM in assay [2].

On to `CCCCc1nn(-c2ccccc2C(F)(F)F)c(=O)n1Cc1ccc(-c2ccccc2S(=O)(=O)NC(=O)c2ccccc2Cl)cc1`, for which the IC50 in assay [1] came to 36 nM; in assay [2] it was 0.11 nM. For the same compound, the Duration is >24 h with Rattus norvegicus [3] and >6 h with Rattus norvegicus [4].

Take `CCCCc1nn(-c2ccccc2C(F)(F)F)c(=O)n1Cc1ccc(-c2ccccc2S(=O)(=O)NC(=O)c2ccc(C)s2)cc1`: the IC50 in assay [1] stood at 190 nM; in assay [2], 0.64 nM.

Regarding `CCCCc1nn(-c2ccccc2C(F)(F)F)c(=O)n1Cc1ccc(-c2ccccc2S(=O)(=O)NC(=O)C2CC2)cc1`, the figures for the IC50 in assay [1] and in assay [2] were 110 nM and 1.5 nM, respectively.

As to `CCCCc1nn(-c2ccccc2C(F)(F)F)c(=O)n1Cc1ccc(-c2ccccc2S(=O)(=O)NC(=O)NC(C)C)cc1`, the IC50 in assay [1] stood at 300 nM; in assay [2] it was 1.1 nM.

As to `CCCCc1nn(-c2ccccc2C(F)(F)F)c(=O)n1Cc1ccc(-c2ccccc2S(=O)(=O)NC(=O)c2ocnc2C)cc1`, the IC50 in assay [1] is 35 nM; in assay [2], 1.1 nM.

With `CCCCc1nn(-c2ccccc2C(F)(F)F)c(=O)n1Cc1ccc(-c2ccccc2S(=O)(=O)NC(=O)c2ccccc2C(F)(F)F)cc1`, the 50% inhibitory concentration (IC50) turned out to be 220 nM in assay [1] and 0.27 nM in assay [2].

For `CCCCc1nn(-c2ccccc2C(F)(F)F)c(=O)n1Cc1ccc(-c2ccccc2S(=O)(=O)NC(=O)C(c2ccccc2)c2ccccc2)cc1`, the 50% inhibitory concentration (IC50) was 320 nM in assay [1] and 2.8 nM in assay [2].

Take `CCCCc1nn(-c2ccccc2C(F)(F)F)c(=O)n1Cc1ccc(-c2ccccc2S(=O)(=O)NC(=O)c2ccccc2OC)cc1`: the IC50 was found to be 72 nM in assay [1] and 0.41 nM in assay [2].

Take `CCCCc1nn(-c2ccccc2C(F)(F)F)c(=O)n1Cc1ccc(-c2ccccc2S(=O)(=O)NC(=O)c2ccc(Br)o2)cc1`: the 50% inhibitory concentration (IC50) came to 170 nM in assay [1] and 0.4 nM in assay [2].

For the compound `CCCCc1nn(-c2ccccc2C(F)(F)F)c(=O)n1Cc1ccc(-c2ccccc2NS(=O)(=O)C(F)(F)F)cc1`, the figures for the concentration for half-maximal inhibition (IC50) in assay [1] and in assay [2] were 5500 nM and 1.8 nM, respectively.

`CCCCc1nn(-c2ccccc2C(F)(F)F)c(=O)n1Cc1ccc(-c2ccccc2S(=O)(=O)NC(=O)c2ccoc2C)cc1`: the IC50 in assay [1] was 110 nM; in assay [2], 3 nM.

For the compound `CCCCc1nn(-c2ccccc2C(F)(F)F)c(=O)n1Cc1ccc(-c2ccccc2S(=O)(=O)NC(=O)c2oc3ccccc3c2C)cc1`, the IC50 in assay [1] turned out to be 130 nM; in assay [2] it was 0.43 nM.

For `CCCCc1nn(-c2ccccc2C(F)(F)F)c(=O)n1Cc1ccc(-c2ccccc2S(=O)(=O)NC(=O)c2sccc2Br)cc1`, the IC50 in assay [1] came out at 43 nM; in assay [2], 0.72 nM.

As to `CCCCc1nn(-c2ccccc2C(F)(F)F)c(=O)n1Cc1ccc(-c2ccccc2S(=O)(=O)NC(=O)c2cc(OC)c(OC)c(OC)c2)cc1`, the results for the IC50 in assay [1] and in assay [2] were 6500 nM and 21 nM, respectively.

Take `CCCCc1nn(-c2ccccc2C(F)(F)F)c(=O)n1Cc1ccc(-c2ccccc2S(=O)(=O)NC(=O)Cc2ccccc2)cc1`: the IC50 amounted to 240 nM in assay [1] and 1.6 nM in assay [2].

Regarding `CCCCc1nn(-c2ccccc2C(F)(F)F)c(=O)n1Cc1ccc(-c2ccccc2S(=O)(=O)NC(=O)C2CCCC2)cc1`, the 50% inhibitory concentration (IC50) in assay [1] was found to be 82 nM; in assay [2], 0.32 nM.

As for `CCCCc1nn(-c2ccccc2C(F)(F)F)c(=O)n1Cc1ccc(-c2ccccc2S(=O)(=O)NC(=O)CCCC(=O)O)cc1`, the values for the half-inhibitory concentration (IC50) in assay [1] and in assay [2] were 1500 nM and 5.5 nM, respectively.

On to `CCCCc1nn(-c2ccccc2C(F)(F)F)c(=O)n1Cc1ccc(-c2ccccc2S(=O)(=O)NC(=O)CCCCCN)cc1`, for which the 50% inhibitory concentration (IC50) in assay [1] amounted to 100 nM; in assay [2], 1.3 nM.

Consider `CCCCc1nn(-c2ccccc2C(F)(F)F)c(=O)n1Cc1ccc(-c2ccccc2S(=O)(=O)NC(=O)C2CCCO2)cc1` (stereo not drawn), for which the 50% inhibitory concentration (IC50) in assay [1] turned out to be 180 nM; in assay [2], 4.3 nM.

Take `CCCCc1nn(-c2ccccc2C(F)(F)F)c(=O)n1Cc1ccc(-c2ccccc2S(=O)(=O)NC(=O)C2CCOC2)cc1` (stereo not drawn): the IC50 turned out to be 280 nM in assay [1] and 2.8 nM in assay [2].

For the compound `O=C(NS(=O)(=O)c1ccccc1-c1ccc(Cn2c(CCCC(F)(F)F)nn(-c3ccccc3C(F)(F)F)c2=O)cc1)c1ccccc1`, the IC50 in assay [1] is > 300 nM; in assay [2] it was 5.5 nM.

`CCCCc1nn(C(C)C)c(=O)n1Cc1ccc(-c2ccccc2S(=O)(=O)NC(=O)c2ccccc2)cc1`: the IC50 turned out to be 4600 nM in assay [1] and 7 nM in assay [2].

For the compound `CCCCc1nn(-c2ccccc2C(F)(F)F)c(=O)n1Cc1ccc(-c2ccccc2S(=O)(=O)NC#N)cc1`, the half-inhibitory concentration (IC50) is > 1000 nM in assay [1] and 4.7 nM in assay [2].

As to `CCCCc1nn(-c2ccccc2C(F)(F)F)c(=O)n1Cc1ccc(-c2ccccc2S(=O)(=O)NC(=O)c2ccccc2F)cc1`, the IC50 in assay [1] was 53 nM; in assay [2] it was 0.13 nM.

For the compound `CCCCc1nn(CC(C)(C)C)c(=O)n1Cc1ccc(-c2ccccc2S(=O)(=O)NC(=O)c2ccccc2)cc1`, the results for the concentration for half-maximal inhibition (IC50) in assay [1] and in assay [2] were 2300 nM and 3.3 nM, respectively.

Turning to `CCCCc1nn(-c2ccccc2C(F)(F)F)c(=O)n1Cc1ccc(-c2ccccc2S(=O)(=O)NC(=O)c2cc(Br)sc2Br)cc1`, the results for the IC50 in assay [1] and in assay [2] were 84 nM and 0.67 nM, respectively.

On to `CCCCc1nn(-c2ccccc2C(F)(F)F)c(=O)n1Cc1ccc(-c2ccccc2S(=O)(=O)NS(=O)(=O)c2ccccc2)cc1`, for which the IC50 in assay [1] was determined as 2400 nM; in assay [2], 0.2 nM.

Take `CCCCc1nn(-c2ccccc2C(F)(F)F)c(=O)n1Cc1ccc(-c2ccccc2S(=O)(=O)NC(=O)OCC)cc1`: the figures for the IC50 in assay [1] and in assay [2] were 75 nM and 2.2 nM, respectively.

As for `CCCCc1nn(-c2ccccc2C(F)(F)F)c(=O)n1Cc1ccc(-c2ccccc2S(=O)(=O)NC(=O)C2CC3CCC2C3)cc1` (stereo not drawn), the IC50 was 100 nM in assay [1] and 0.39 nM in assay [2].

With `CCCCOC(=O)NS(=O)(=O)c1ccccc1-c1ccc(Cn2c(CCCC)nn(-c3ccccc3C(F)(F)F)c2=O)cc1`, the results for the IC50 in assay [1] and in assay [2] were 190 nM and 0.59 nM, respectively.

On to `CCCCc1nn(-c2ccccc2C(F)(F)F)c(=O)n1Cc1ccc(-c2ccccc2S(=O)(=O)NC(=O)c2cccc(C(F)(F)F)c2)cc1`, for which the IC50 in assay [1] is 580 nM; in assay [2] it was 3.3 nM.

On to `CCCCc1nn(-c2ccccc2C(F)(F)F)c(=O)n1Cc1ccc(-c2ccccc2S(=O)(=O)NC(=O)c2oc(C)cc2C)cc1`, for which the values for the concentration for half-maximal inhibition (IC50) in assay [1] and in assay [2] were 55 nM and 0.22 nM, respectively.

Turning to `CCCc1nn(-c2ccccc2C(F)(F)F)c(=O)n1Cc1ccc(-c2ccccc2S(=O)(=O)NC(=O)c2ccccc2)cc1`, the 50% inhibitory concentration (IC50) in assay [1] was 520 nM; in assay [2], 13 nM.

`CCCCc1nn(-c2ccccc2C(F)(F)F)c(=O)n1Cc1ccc(-c2ccccc2S(=O)(=O)NC(=O)c2ccc(C)o2)cc1`: the IC50 in assay [1] came to 150 nM; in assay [2], 0.4 nM.
